Measured values as given in ChEMBL document CHEMBL4219167, “Disulfiram-based disulfides as narrow-spectrum antibacterial agents” (Bioorg Med Chem Lett, 2018).
Converted amounts (≈) assume the structure as drawn.

How the values were obtained:
[1] = system: Yersinia pestis; assay: Antibacterial activity against Yersinia pestis Kim D2 after 20 hrs by broth microdilution assay; assay type: functional; conditions: Kim D2, 20 h
[2] = system: Corynebacterium striatum; assay: Antibacterial activity against Corynebacterium striatum FS-1 after 20 hrs by broth microdilution assay; assay type: functional; conditions: FS-1, 20 h
[3] = system: Shigella dysenteriae; assay: Antibacterial activity against Shigella dysenteriae Newcastle 1934 after 20 hrs by broth microdilution assay; assay type: functional; conditions: Newcastle 1934, 20 h
How it was run: (§1)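 Medium is tryptic soy broth, 37°C. Overnight culture is adjusted to 0.5 McFarland, diluted 1:100 and exposed to serial dilutions (test agents from 1 mM or 1 mg/mL DMSO stocks; control antibiotics in water). Incubation lasts 20 h. MIC is the lowest concentration with no visible growth.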

[4] = system: Vibrio cholerae; assay: Antibacterial activity against Vibrio cholerae TS D4 after 20 hrs by Todd Hewitt broth broth microdilution method; assay type: functional; conditions: TS D4, 20 h
[5] = system: Burkholderia multivorans; assay: Antibacterial activity against Burkholderia multivorans CF2 after 20 hrs by broth microdilution assay; assay type: functional; conditions: CF2, 20 h; how it was run: as §1
[6] = system: Staphylococcus aureus; assay: Antibacterial activity against vancomycin-resistant Staphylococcus aureus HIP14300 after 20 hrs by broth microdilution assay; assay type: functional; conditions: HIP14300, 20 h
[7] = system: Staphylococcus aureus; assay: Antibacterial activity against vancomycin-intermediate resistant Staphylococcus aureus AR-217 after 20 hrs by broth microdilution assay; assay type: functional; conditions: AR-217, 20 h
[8] = system: Acinetobacter baumannii; assay: Antibacterial activity against Acinetobacter baumannii AB5075 after 20 hrs by broth microdilution assay; assay type: functional; conditions: AB5075, 20 h
[9] = system: Micrococcus luteus; assay: Antibacterial activity against Micrococcus luteus SK58 after 20 hrs by broth microdilution assay; assay type: functional; conditions: SK58, 20 h
[10] = system: Citrobacter freundii; assay: Antibacterial activity against Citrobacter freundii 4_7_47CFAA after 20 hrs by broth microdilution assay; assay type: functional
How it was run: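 Brucella broth, 37°C, 5% CO2. Inoculum is 0.5 McFarland diluted 1:100, with serial drug dilutions from DMSO stocks (1 mM or 1 mg/mL) and control antibiotics in water.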

[11] = system: Pseudomonas aeruginosa; assay: Antibacterial activity against Pseudomonas aeruginosa ATCC 15442 after 20 hrs by broth microdilution assay; assay type: functional; conditions: ATCC 15442, 20 h; how it was run: as §1
[12] = system: Staphylococcus aureus; assay: Antibacterial activity against methicillin-resistant Staphylococcus aureus COL after 20 hrs by broth microdilution assay; assay type: functional
[13] = system: Burkholderia cepacia; assay: Antibacterial activity against Burkholderia cepacia UCB 717 after 20 hrs by broth microdilution assay; assay type: functional; conditions: UCB 717, 20 h; how it was run: as §1
[14] = system: Salmonella typhi; assay: Antibacterial activity against Salmonella typhi Ty2 after 20 hrs by Todd Hewitt broth broth microdilution method; assay type: functional, Salmonella enterica subsp. enterica serovar Typhi str. Ty2; conditions: Salmonella enterica
[15] = system: Yersinia pseudotuberculosis; assay: Antibacterial activity against Yersinia pseudotuberculosis P61 after 20 hrs by broth microdilution assay; assay type: functional; conditions: P61, 20 h
How it was run: (§2)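 Yersinia cultured in tryptic soy broth at 28°C. A 0.5 McFarland suspension diluted 1:100 receives serial dilutions of agents from 1 mM or 1 mg/mL DMSO stocks; control antibiotics are in water.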

[16] = system: Yersinia pestis; assay: Antibacterial activity against Yersinia pestis Kuma D7 after 20 hrs by broth microdilution assay; assay type: functional; conditions: Kuma D7, 20 h
[17] = system: Yersinia enterocolitica; assay: Antibacterial activity against Yersinia enterocolitica WA-314 after 20 hrs by broth microdilution assay; assay type: functional; conditions: WA-314, 20 h; how it was run: as §2
[18] = system: Staphylococcus epidermidis; assay: Antibacterial activity against vancomycin-intermediate resistant Staphylococcus epidermidis NRS6 after 20 hrs by broth microdilution assay; assay type: functional; conditions: NRS6, 20 h
[19] = system: Escherichia coli; assay: Antibacterial activity against Escherichia coli DC10B after 20 hrs by broth microdilution assay; assay type: functional; how it was run: as §1
[20] = system: Francisella tularensis; assay: Antibacterial activity against Francisella tularensis Utah 112 after 20 hrs by broth microdilution assay; assay type: functional; conditions: Utah 112, 20 h
[21] = system: Enterococcus faecium; assay: Antibacterial activity against vancomycin-resistant Enterococcus faecium ATCC 700221 after 20 hrs by broth microdilution assay; assay type: functional; conditions: ATCC 700221, 20 h
How it was run: (§3)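 Brain heart infusion broth at 37°C; E. faecium under 5% CO2. Cells at 0.5 McFarland are diluted 1:100 and exposed to serial dilutions (DMSO stocks 1 mM or 1 mg/mL; controls in water).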

[22] = system: Streptococcus pyogenes; assay: Antibacterial activity against Streptococcus pyogenes H293 after 20 hrs by broth microdilution assay; assay type: functional; conditions: H293, 20 h
[23] = system: Bacillus cereus; assay: Antibacterial activity against Bacillus cereus Gibson 971 after 20 hrs by broth microdilution assay; assay type: functional; conditions: Gibson 971, 20 h
[24] = system: Proteus mirabilis; assay: Antibacterial activity against Proteus mirabilis HM-752 after 20 hrs by broth microdilution assay; assay type: functional; conditions: HM-752, 20 h; how it was run: as §1
[25] = system: Listeria monocytogenes; assay: Antibacterial activity against Listeria monocytogenes Gibson after 20 hrs by broth microdilution assay; assay type: functional; how it was run: as §3
[26] = system: Streptococcus pneumoniae; assay: Antibacterial activity against Streptococcus pneumoniae TCH8431 after 20 hrs by broth microdilution assay; assay type: functional; conditions: TCH8431, 20 h
[27] = system: Streptococcus agalactiae; assay: Antibacterial activity against Streptococcus agalactiae SGBS005 after 20 hrs by broth microdilution assay; assay type: functional; conditions: SGBS005, 20 h
[28] = system: Bacillus anthracis; assay: Antibacterial activity against Bacillus anthracis Ames 35 after 20 hrs by broth microdilution assay; assay type: functional; conditions: Ames 35, 20 h
[29] = system: Klebsiella pneumoniae; assay: Antibacterial activity against Klebsiella pneumoniae 700603 after 20 hrs by broth microdilution assay; assay type: functional; conditions: Klebsiella pneumoniae, 700603, 20 h; how it was run: as §1
[30] = system: Bacillus anthracis; assay: Antibacterial activity against Bacillus anthracis Weybridge after 20 hrs by broth microdilution assay; assay type: functional
[31] = system: Bacillus anthracis; assay: Antibacterial activity against Bacillus anthracis Sterne 34F2 after 20 hrs by broth microdilution assay; assay type: functional; conditions: Sterne 34F2, 20 h
[32] = system: Brucella neotomae; assay: Antibacterial activity against Brucella neotomae 5K33 after 20 hrs by broth microdilution assay; assay type: functional; conditions: 5K33, 20 h
[33] = system: HepG2; assay: Cytotoxicity against human HepG2 cells assessed as reduction in cell viability after 72 hrs by MTT assay; assay type: cell-based; conditions: HepG2, 72 h
[34] = system: Rhodococcus erythropolis; assay: Antibacterial activity against Rhodococcus erythropolis SK121 after 20 hrs by broth microdilution assay; assay type: functional; conditions: SK121, 20 h
How it was run: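 R. erythropolis grown in brain heart infusion broth at 30°C. A 0.5 McFarland suspension diluted 1:100 is treated with serial dilutions from 1 mM or 1 mg/mL DMSO stocks; control antibiotics are in water.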

[35] = system: Bacillus anthracis; assay: Antibacterial activity against Bacillus anthracis UM23-1 after 20 hrs by broth microdilution assay; assay type: functional; conditions: UM23-1, 20 h
[36] = system: Staphylococcus epidermidis; assay: Antibacterial activity against vancomycin-intermediate resistant Staphylococcus epidermidis NRS53 after 20 hrs by broth microdilution assay; assay type: functional; conditions: NRS53, 20 h

SMILES	MIC [1]	MIC [2]	MIC [3]	MIC [4]	MIC [5]	MIC [6]	MIC [7]	MIC [8]	MIC [9]	MIC [10]	MIC [11]	MIC [12]	MIC [13]	MIC [14]	MIC [18]	MIC [21]	MIC [22]	MIC [26]	MIC [27]	IC50 [33]	also measured
CCCSSC(=S)N(CC)CC	16 µM (≈ 3.57 µg/mL)	> 32 µM	> 32 µM	32 µM (≈ 7.15 µg/mL)	32 µM (≈ 7.15 µg/mL)	16 µM (≈ 3.57 µg/mL)	8 µM (≈ 1.79 µg/mL)	> 32 µM	16 µM (≈ 3.57 µg/mL)	> 32 µM	> 32 µM	16 µM (≈ 3.57 µg/mL)	> 32 µM	> 32 µM	32 µM (≈ 7.15 µg/mL)	> 32 µM	32 µM (≈ 7.15 µg/mL)	> 32 µM	> 32 µM	51 µM	MIC [15]: > 32 µM; MIC [16]: 32 µM (≈ 7.15 µg/mL); MIC [17]: > 32 µM; MIC [19]: > 32 µM; MIC [20]: 32 µM (≈ 7.15 µg/mL); MIC [23]: 1 µM (≈ 0.223 µg/mL); MIC [24]: > 32 µM; MIC [25]: 16 µM (≈ 3.57 µg/mL); MIC [28]: 4 µM (≈ 0.894 µg/mL); MIC [29]: > 32 µM; MIC [30]: 4 µM (≈ 0.894 µg/mL); MIC [31]: 4 µM (≈ 0.894 µg/mL); MIC [32]: > 32 µM; MIC [34]: 16 µM (≈ 3.57 µg/mL); MIC [35]: 4 µM (≈ 0.894 µg/mL)
CCCCCCCCCSSC(=S)N(CC)CC	–	–	–	–	–	16 µM (≈ 4.92 µg/mL)	8 µM (≈ 2.46 µg/mL)	–	–	–	–	8 µM (≈ 2.46 µg/mL)	–	–	4 µM (≈ 1.23 µg/mL)	8 µM (≈ 2.46 µg/mL)	8 µM (≈ 2.46 µg/mL)	8 µM (≈ 2.46 µg/mL)	32 µM (≈ 9.84 µg/mL)	55 µM	–
CCCCCCSSC(=S)N(CC)CC [DIETHYLCARBAMO(DITHIOPEROXO)THIOATE]	32 µM (≈ 8.5 µg/mL)	16 µM (≈ 4.25 µg/mL)	> 32 µM	> 32 µM	> 32 µM	8 µM (≈ 2.12 µg/mL)	4 µM (≈ 1.06 µg/mL)	> 32 µM	16 µM (≈ 4.25 µg/mL)	> 32 µM	> 32 µM	16 µM (≈ 4.25 µg/mL)	> 32 µM	> 32 µM	8 µM (≈ 2.12 µg/mL)	> 32 µM	> 32 µM	> 32 µM	> 32 µM	51 µM	MIC [15]: > 32 µM; MIC [16]: 32 µM (≈ 8.5 µg/mL); MIC [17]: > 32 µM; MIC [19]: > 32 µM; MIC [20]: 32 µM (≈ 8.5 µg/mL); MIC [23]: 2 µM (≈ 0.531 µg/mL); MIC [24]: > 32 µM; MIC [25]: 8 µM (≈ 2.12 µg/mL); MIC [28]: 4 µM (≈ 1.06 µg/mL); MIC [29]: > 32 µM; MIC [30]: 8 µM (≈ 2.12 µg/mL); MIC [31]: 4 µM (≈ 1.06 µg/mL); MIC [32]: > 32 µM; MIC [34]: 8 µM (≈ 2.12 µg/mL); MIC [35]: 2 µM (≈ 0.531 µg/mL)
CN[C@H](CC(C)C)C(=O)N[C@H]1C(=O)N[C@@H](CC(N)=O)C(=O)N[C@H]2C(=O)N[C@H]3C(=O)N[C@H](C(=O)N[C@H](C(=O)O)c4cc(O)cc(O)c4-c4cc3ccc4O)[C@H](O)c3ccc(c(Cl)c3)Oc3cc2cc(c3O[C@@H]2O[C@H](CO)[C@@H](O)[C@H](O)[C@H]2O[C@H]2C[C@](C)(N)[C@H](O)[C@H](C)O2)Oc2ccc(cc2Cl)[C@H]1O [VANCOMYCIN]	–	–	–	–	–	> 32 µM	–	–	–	–	–	1 µM (≈ 1.45 µg/mL)	–	–	8 µM (≈ 11.6 µg/mL)	> 32 µM	≤ 0.5 µM	≤ 0.5 µM	≤ 0.5 µM	–	MIC [36]: 8 µg/mL (≈ 5.52 µM)
